Key:
Rattus norvegicus [1] = test: In vivo inhibition of angiotensin I induced pressor effect after iv administration in rats; type: functional
Summary of the method: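 Conscious, unrestrained male Sprague-Dawley rats (225-275 g) with aortic and vena caval catheters, recovered at least 2 weeks. […] Compound was given iv in water or 5% NaHCO3 and responses followed up to 70 min. Maximum inhibition was averaged over four rats per dose; ED50 was interpolated from the maximum-inhibition vs dose plot.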

Rattus norvegicus [2] = test: In vivo inhibition angiotensin I induced pressor effect after po administration of 5 umol/kg in rats; type: functional
Summary of the method: (§1)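 Normotensive catheterized male Sprague-Dawley rats (225-275 g), conscious and unrestrained. Compound was given orally at 5.0 µmol/kg in water, 5% NaHCO3 or 1% agar suspension. Angiotensin I (310 ng/kg iv) pressor responses were compared with pre-dose responses for up to 280 min. Maximum percent inhibition is the mean of four animals.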

[3] = biological target: T1, Angiotensin-converting enzyme (Oryctolagus cuniculus, UniProt P12822); test: In vitro inhibition of angiotensin I converting enzyme in rabbit lung with hippuryl-histidyl-leucine as substrate; type: tissue-based; details: read-out: I50
T1 sequence (P12822 whole entry): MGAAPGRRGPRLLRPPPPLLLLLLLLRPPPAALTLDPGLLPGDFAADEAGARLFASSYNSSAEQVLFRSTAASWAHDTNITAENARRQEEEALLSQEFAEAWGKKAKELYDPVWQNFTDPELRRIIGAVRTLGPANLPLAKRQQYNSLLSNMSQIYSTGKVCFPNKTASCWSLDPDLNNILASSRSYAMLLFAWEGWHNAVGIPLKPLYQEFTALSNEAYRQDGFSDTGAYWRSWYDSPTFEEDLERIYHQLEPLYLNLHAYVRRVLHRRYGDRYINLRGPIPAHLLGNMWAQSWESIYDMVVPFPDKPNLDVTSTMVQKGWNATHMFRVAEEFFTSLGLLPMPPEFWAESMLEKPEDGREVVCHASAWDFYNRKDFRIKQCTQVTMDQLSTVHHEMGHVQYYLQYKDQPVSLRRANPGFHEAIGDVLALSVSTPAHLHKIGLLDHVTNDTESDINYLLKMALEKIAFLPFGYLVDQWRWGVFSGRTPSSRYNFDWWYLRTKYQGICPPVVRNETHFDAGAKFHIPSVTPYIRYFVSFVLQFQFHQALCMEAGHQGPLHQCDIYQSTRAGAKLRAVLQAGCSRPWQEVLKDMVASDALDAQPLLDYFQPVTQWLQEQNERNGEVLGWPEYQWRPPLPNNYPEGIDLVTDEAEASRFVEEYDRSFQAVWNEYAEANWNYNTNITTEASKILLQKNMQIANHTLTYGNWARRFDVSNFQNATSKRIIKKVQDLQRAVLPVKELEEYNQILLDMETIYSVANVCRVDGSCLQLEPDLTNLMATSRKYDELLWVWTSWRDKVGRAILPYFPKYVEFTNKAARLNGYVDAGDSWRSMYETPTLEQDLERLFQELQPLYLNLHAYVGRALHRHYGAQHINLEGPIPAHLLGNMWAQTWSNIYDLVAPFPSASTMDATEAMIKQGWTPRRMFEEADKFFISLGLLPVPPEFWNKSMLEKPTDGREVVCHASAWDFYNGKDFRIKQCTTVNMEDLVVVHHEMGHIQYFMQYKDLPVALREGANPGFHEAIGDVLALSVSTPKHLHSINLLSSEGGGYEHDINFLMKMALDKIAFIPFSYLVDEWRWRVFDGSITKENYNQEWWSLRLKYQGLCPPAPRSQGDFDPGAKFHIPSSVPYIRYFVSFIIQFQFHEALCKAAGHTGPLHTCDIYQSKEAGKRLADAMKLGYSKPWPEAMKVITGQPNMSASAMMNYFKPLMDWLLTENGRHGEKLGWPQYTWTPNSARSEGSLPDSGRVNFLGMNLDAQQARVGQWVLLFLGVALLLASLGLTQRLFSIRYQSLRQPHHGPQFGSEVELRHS
Summary of the method: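 Rabbit lung ACE with synthetic substrate hippurylhistidylleucine; the liberated hippuric acid was quantitated spectrophotometrically. Conditions follow the authors' earlier method.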

Rattus norvegicus [4] = test: In vivo inhibition of angiotensin I induced pressor effect after po administration in rats; type: functional
Summary of the method: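 Oral dosing of conscious catheterized male Sprague-Dawley rats (225-275 g) in water, 5% NaHCO3 or 1% agar suspension. Angiotensin I (310 ng/kg iv) pressor responses were followed up to 280 min against pre-dose values, with four rats per dose. ED50 was interpolated from a plot of maximum inhibition vs dose.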

Rattus norvegicus [5] = test: In vivo inhibition angiotensin I induced pressor effect after (5 uML/kg) p.o. administration in rats; type: functional; summary of the method: as §1

SMILES	ED50 (Rattus norvegicus [1]) [µmol/kg]	inhibition in vivo at 5 µmol/kg (Rattus norvegicus [2]) [%]	IC50 [3] [nM]	ED50 (Rattus norvegicus [4]) [µmol/kg]	Inhibition (Rattus norvegicus [5]) [%]
CC(C)CCCP(=O)(O)O[C@@H](CCCCN)C(=O)N1CCC[C@H]1C(=O)O	0.095	69	150		
CCCCCCCCP(=O)(O)O[C@@H](CCCCN)C(=O)N1CCC[C@H]1C(=O)O	0.091	83	38	1.4	
CC(=O)NCCCC[C@H](OP(=O)(O)CCCCc1ccccc1)C(=O)N1CCC[C@H]1C(=O)O	< 1.4		180		
CCCCCCCCCCP(=O)(O)O[C@@H](CCCCN)C(=O)N1CCC[C@H]1C(=O)O	0.17	2	95		
NCCCC[C@H](OP(=O)(O)CCCCCc1ccccc1)C(=O)N1CCC[C@H]1C(=O)O	0.067	65	14		
N=C(N)NCCCCC[C@H](OP(=O)(O)CCCCc1ccccc1)C(=O)N1CCC[C@H]1C(=O)O	> 1.5		32		
NCCCC[C@H](OP(=O)(O)CCCCc1cccnc1)C(=O)N1CCC[C@H]1C(=O)O	0.19	56	94		
CCCCCC(C)P(=O)(O)O[C@@H](CCCCN)C(=O)N1CCC[C@H]1C(=O)O (stereo not given in full)	0.13	29	61		
NCCCCC[C@H](OP(=O)(O)CCCCc1ccccc1)C(=O)N1CCC[C@H]1C(=O)O	> 1.5		110		
NCCCC[C@H](NP(=O)(O)CCCCc1ccccc1)C(=O)N1CCC[C@H]1C(=O)O	0.022		9	2.6	
CCCCCCCCCP(=O)(O)O[C@@H](CCCCN)C(=O)N1CCC[C@H]1C(=O)O	0.13	23	31		
NCCCC[C@H](OP(=O)(O)CCCc1ccccc1)C(=O)N1CCC[C@H]1C(=O)O	0.069	67	190	2.62	
NCCCCC(CP(=O)(O)CCCCc1ccccc1)C(=O)N1CCC[C@H]1C(=O)O (stereo not given in full)	0.18		85	35	
CCOC(=O)[C@H](CCc1ccccc1)N[C@@H](C)C(=O)N1CCC[C@H]1C(=O)O				0.46	
NCCCC[C@H](OP(=O)(O)CCCCc1ccc(F)cc1)C(=O)N1CCC[C@H]1C(=O)O	0.067	81	31	0.89	
CC(C)C[C@H](OP(=O)(O)CCCCc1ccccc1)C(=O)N1CCC[C@H]1C(=O)O			3800		
C[C@H](OP(=O)(O)CCCCc1ccccc1)C(=O)N1CCC[C@H]1C(=O)O	0.75		59	> 25	
CCCCCCP(=O)(O)O[C@@H](CCCCN)C(=O)N1CCC[C@H]1C(=O)O	0.036	82	24	0.94	

SMILES	ED50 (Rattus norvegicus [1]) [µmol/kg]	inhibition in vivo at 5 µmol/kg (Rattus norvegicus [2]) [%]	IC50 [3] [nM]	ED50 (Rattus norvegicus [4]) [µmol/kg]	Inhibition (Rattus norvegicus [5]) [%]
CCCCC(C)CP(=O)(O)O[C@@H](CCCCN)C(=O)N1CCC[C@H]1C(=O)O (stereo not given in full)	0.14	68	40		
C[C@H](CP(=O)(O)CCCCc1ccccc1)C(=O)N1CCC[C@H]1C(=O)O			220		
CCCC[C@H](OP(=O)(O)CCCCc1ccccc1)C(=O)N1CCC[C@H]1C(=O)O	> 1.4		180		
N=C(N)NCCCC[C@H](OP(=O)(O)CCCCc1ccccc1)C(=O)N1CCC[C@H]1C(=O)O	0.045	48	6.2		
NCCCC[C@H](OP(=O)(O)CCc1ccccc1)C(=O)N1CCC[C@H]1C(=O)O	0.217	65	190	1.39	
O=C(O)[C@@H]1CCCN1C(=O)[C@H](CCc1ccccc1)OP(=O)(O)CCCCc1ccccc1	29		640		
NCCCC[C@H](OP(=O)(O)CCCCC1CCCCC1)C(=O)N1CCC[C@H]1C(=O)O	0.18	68	55	2.3	
CCCCCP(=O)(O)O[C@@H](CCCCN)C(=O)N1CCC[C@H]1C(=O)O	0.071	57	27		
CCCCCCCP(=O)(O)O[C@@H](CCCCN)C(=O)N1CCC[C@H]1C(=O)O	0.12	75	19	0.62	
C[C@H](NP(=O)(O)CCCCc1ccccc1)C(=O)N1CCC[C@H]1C(=O)O	0.05		12	25	
CCCCP(=O)(O)O[C@@H](CCCCN)C(=O)N1CCC[C@H]1C(=O)O	0.091	27	96		
CC(=O)NCCC[C@H](OP(=O)(O)CCCCc1ccccc1)C(=O)N1CCC[C@H]1C(=O)O	0.25	4	42		
NCCC[C@H](OP(=O)(O)CCCCc1ccccc1)C(=O)N1CCC[C@H]1C(=O)O	1	28	390		
N=C(N)NCCC[C@H](OP(=O)(O)CCCCc1ccccc1)C(=O)N1CCC[C@H]1C(=O)O	0.12	40	19		
C[C@H](CS)C(=O)N1CCC[C@H]1C(=O)O [CAPTOPRIL]	0.092			0.73	
NCCCC[C@H](OP(=O)(O)CCCCc1ccccc1)C(=O)N1CCC[C@H]1C(=O)O [CERONAPRIL]	0.063		36	0.53	90
C[C@H](N[C@@H](CCc1ccccc1)C(=O)O)C(=O)N1CCC[C@H]1C(=O)O [ENALAPRILAT ANHYDROUS]	0.033			5.13	
